Data reported in ChEMBL document CHEMBL3734648, “The synthesis of indolo[2,3-b]quinoline derivatives with a guanidine group: highly selective cytotoxic agents” (Eur J Med Chem, 2015).
Active and inactive are the calls of the source. The calls are words filed in the database; no cut-off is given here.

Assays:
[1] = Induction of DNA intercalation (unknown origin) after 24 hrs by methyl green dye displacement assay
Method in brief: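 Compound displaces methyl green from a DNA/methyl green complex. IC50 is the concentration giving a 50% decrease in the initial absorbance of the DNA/methyl green solution. Mean ± SD, n = 3–5.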

[2] = Hemolytic activity in human RBC after 30 mins by spectrophotometry; type: ADME, cell-based, Erythrocyte; conditions: for Activity: erythrocyte, 0.5 h; for HC50 at 0.5 h: human red blood cells
Method in brief: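 Human red blood cells incubated with compound over 10^-6 to 5×10^-4 M for 30 min at 37 °C. HC50 taken as the concentration lysing 50% of cells. Mean ± SD of three individual determinations.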

MCF7 [3] = assay: Antiproliferative activity against human MCF7 cells after 72 hrs by sulforhodamine B assay; type: functional, cell-based; conditions: MCF7, 72 h
KB [4] = assay: Antiproliferative activity against human KB cells after 72 hrs by sulforhodamine B assay; type: functional, cell-based
BALB/3T3 = assay: Cytotoxicity against mouse BALB/3T3 cells assessed as cell viability after 1 hr by sulforhodamine B assay; type: cell-based; conditions: BALB/3T3, 1 h
A549 [5] = assay: Antiproliferative activity against human A549 cells after 72 hrs by sulforhodamine B assay; type: functional, cell-based; conditions: A549, 72 h
Candida albicans = assay: Inhibition of biofilm formation of Candida albicans assessed as reduction in cell viability of biofilm after 24 hrs by XTT staining based spectrophotometry; type: functional; conditions: read-out: ED50 (the source's name)
Method in brief: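 Candida albicans biofilms grown in vitro in 96-well plates, then exposed to compounds, and biofilm cell viability determined. ED50 reported as mean ± SD, n = 3.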

LoVo = assay: Antiproliferative activity against human LoVo cells after 72 hrs by sulforhodamine B assay; type: functional, cell-based
KB [6] = assay: Induction of cell cycle arrest in human KB cells assessed as accumulation at S phase at 0.25 uM after 72 hrs by propidium iodide staining based flow cytometry (reference value: 32.1 +/- 5.4%); type: functional
Method in brief: (§1)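 KB cells exposed for 72 h at […]. Cell-cycle phase distribution (G0/G1, S, G2/M) given as mean ± SD from independent experiments. Treated cells compared with control cells by Mann–Whitney U test, significance at p ≤ 0.05.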

KB [7] = assay: Induction of cell cycle arrest in human KB cells assessed as accumulation at S phase at 0.5 uM after 72 hrs by propidium iodide staining based flow cytometry (reference value: 32.1 +/- 5.4%); type: functional; method in brief: as §1
KB [8] = assay: Induction of apoptosis in human KB cells assessed as necrotic cells at 1 uM after 72 hrs by Annexin V/propidium iodide staining-based flow cytometry (reference value: 3.9 +/- 0.8 %); type: functional
Method in brief: (§2)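 Apoptosis and necrosis in KB cells after 72 h exposure at 1.0 or 0.5. Staining with annexin V (AV) and propidium iodide (PI). Cells scored as live (AV−/PI−), apoptotic (AV+/PI−) or necrotic (AV+/PI+). Values as mean ± SD, compared with control cells at p ≤ 0.05.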

KB [9] = assay: Induction of apoptosis in human KB cells assessed as necrotic cells at 0.5 uM after 72 hrs by Annexin V/propidium iodide staining-based flow cytometry (reference value: 3.9 +/- 0.8 %); type: functional; method in brief: as §2
KB [10] = assay: Induction of cell cycle arrest in human KB cells assessed as accumulation at G0/G1 phase at 0.5 uM after 72 hrs by propidium iodide staining based flow cytometry (reference value: 53.2 +/- 5.8%); type: functional; method in brief: as §1
KB [11] = assay: Induction of cell cycle arrest in human KB cells assessed as accumulation at S phase at 1 uM after 72 hrs by propidium iodide staining based flow cytometry (reference value: 32.1 +/- 5.4%); type: functional; method in brief: as §1
KB [12] = assay: Induction of apoptosis in human KB cells assessed as induction of caspase-3/7 activity at 1 uM after 72 hrs by Ac-DEVD-ACC-based fluorescence assay relative to control; type: functional
Method in brief: (§3)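 KB cells treated for 72 h at 1.0 or 0.5. Caspase-3/7 activity measured by an enzymatic assay, normalized to protein content and expressed relative to untreated control. Significance versus control at p ≤ 0.05.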

KB [13] = assay: Induction of apoptosis in human KB cells assessed as live cells at 0.5 uM after 72 hrs by Annexin V/propidium iodide staining-based flow cytometry (reference value: 91.3 +/- 3.1 %); type: functional; method in brief: as §2
KB [14] = assay: Induction of cell cycle arrest in human KB cells assessed as accumulation at G0/G1 phase at 1 uM after 72 hrs by propidium iodide staining based flow cytometry (reference value: 53.2 +/- 5.8%); type: functional; method in brief: as §1
KB [15] = assay: Induction of apoptosis in human KB cells assessed as apoptotic cells at 0.5 uM after 72 hrs by Annexin V/propidium iodide staining-based flow cytometry (reference value: 4.8 +/- 2.4 %); type: functional; method in brief: as §2
KB [16] = assay: Induction of cell cycle arrest in human KB cells assessed as accumulation at G2/M phase at 0.5 uM after 72 hrs by propidium iodide staining based flow cytometry (reference value: 14.7 +/- 1.1 %); type: functional; method in brief: as §1
KB [17] = assay: Induction of cell cycle arrest in human KB cells assessed as accumulation at G2/M phase at 0.25 uM after 72 hrs by propidium iodide staining based flow cytometry (reference value: 14.7 +/- 1.1 %); type: functional; method in brief: as §1
KB [18] = assay: Induction of apoptosis in human KB cells assessed as apoptotic cells at 1 uM after 72 hrs by Annexin V/propidium iodide staining-based flow cytometry (reference value: 4.8 +/- 2.4 %); type: functional; method in brief: as §2
KB [19] = assay: Induction of mitochondrial membrane potential loss in human KB cells at 0.5 to 1 uM after 72 hrs by JC-1 staining based flow cytometric analysis; type: functional
Method in brief: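 Mitochondrial membrane potential of KB cells read after 72 h exposure at 1.0 and 0.5. Fraction of cells with reduced potential compared with control cells, significance at p ≤ 0.05.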

KB [20] = assay: Induction of cell cycle arrest in human KB cells assessed as accumulation at G2/M phase at 1 uM after 72 hrs by propidium iodide staining based flow cytometry (reference value: 14.7 +/- 1.1 %); type: functional; method in brief: as §1
KB [21] = assay: Induction of cell cycle arrest in human KB cells assessed as accumulation at G0/G1 phase at 0.25 uM after 72 hrs by propidium iodide staining based flow cytometry (reference value: 53.2 +/- 5.8%); type: functional; method in brief: as §1
KB [22] = assay: Induction of apoptosis in human KB cells assessed as live cells at 1 uM after 72 hrs by Annexin V/propidium iodide staining-based flow cytometry (reference value: 91.3 +/- 3.1 %); type: functional; method in brief: as §2
A549 [23] = assay: Selectivity index, ratio of IC50 for mouse BALB/3T3 cells to IC50 for human A549 cells; type: functional
MCF7 [24] = assay: Selectivity index, ratio of IC50 for mouse BALB/3T3 cells to IC50 for human MCF7 cells; type: functional
KB [25] = assay: Induction of apoptosis in human KB cells assessed as induction of caspase-3/7 activity at 0.5 uM after 72 hrs by Ac-DEVD-ACC-based fluorescence assay; type: functional, cell-based; method in brief: as §3
[26] = system: erythrocytes (Homo sapiens); assay: Hemolytic activity in human erythrocytes after 30 mins by spectrophotometry

| IC50 [1] [µM] | IC50 (MCF7 [3]) [µM] | IC50 (KB [4]) [µM] | IC50 (A549 [5]) [µM] | IC50 (LoVo) [µM] | SMILES | IC50 (BALB/3T3) [µM] | EC50 (Candida albicans) [µM] | also measured |
| --- | --- | --- | --- | --- | --- | --- | --- | --- |
| 12.1 | – | – | – | – | CCOc1ccc(-c2nc3ccc(-c4nc5ccc(N6CCN(C)CC6)cc5[nH]4)cc3[nH]2)cc1 | – | – | – |
| 80.3 | 0.75 | 1.13 | 0.74 | 0.09 | Cc1c2ccccc2nc2c1c1cc(NC(=O)CN)ccc1n2CCN(C)C.Cl.Cl.Cl | 0.61 | 74.3 | Activity [2]: Dose-dependent effect; HC50 at 0.5 h [2]: 80.3 µM |
| – | 2.06 | 7.37 | 6.22 | 8.31 | Cc1c2ccccc2nc2c1c1cc(NC(=O)[C@@H]3CCCN3C(=N)N)ccc1n2CCN(C)C | 13.4 | – | – |
| 101 | 0.81 | 0.87 | 3.24 | 9.38 | Cc1c2ccccc2nc2c1c1cc(NC(=N)N)ccc1n2CCN(C)C.Cl.Cl.Cl.Cl | 30 | 287 | Activity (KB [6]): 31.1%; Activity (KB [7]): 31.6%; Activity (KB [8]): 7.5%; Activity (KB [9]): 5.9%; Activity (KB [10]): 43.8%; Activity (KB [11]): 46.9%; fold change (FC) (KB [12]): 2; Activity (KB [13]): 61.5%; Activity (KB [14]): 33.4%; Activity (KB [15]): 32.5%; Activity (KB [16]): 24.6%; Activity (KB [17]): 17.3%; Activity (KB [18]): 24.4%; Activity (KB [19]): 11%; Activity (KB [20]): 19.6%; Activity (KB [21]): 51.6%; Activity (KB [22]): 68.1% |
| 40.5 | 4.75 | 3.88 | 1.82 | 0.83 | Cc1c2c3cc(NC(=O)CNC(=N)N)ccc3nc-2n(C)c2ccccc12.Cl.Cl.Cl | 4.47 | 4.2 | Activity [2]: Dose-dependent effect; HC50 at 0.5 h [2]: 192 µM |
| 125 | 0.33 | 0.86 | 0.88 | 0.077 | Cc1c2ccccc2nc2c1c1cc(N)ccc1n2CCN(C)C | 0.56 | 34.2 | – |
| – | 2.31 | 1.23 | 1.96 | 0.82 | Cc1c2ccccc2nc2c1c1cc(NC(=O)CNC(=N)N)ccc1n2CCN(C)C | 3.55 | – | – |
| 71.5 | 0.06 | 0.88 | 0.14 | 76.9 | Cc1c2c3cc(NC(=N)N)ccc3nc-2n(C)c2ccccc12.Cl.Cl | 66.4 | 197 | Activity (KB [6]): 35.3%; Activity (KB [7]): 39.8%; Ratio IC50 (A549 [23]): 600; Activity (KB [8]): 12.2%; Activity (KB [9]): 8.2%; Activity (KB [10]): 29.2%; Activity (KB [11]): 48.6%; fold change (FC) (KB [12]): 5; Ratio IC50 (MCF7 [24]): 600; Activity (KB [13]): 41.1%; Activity (KB [14]): 32.8%; Activity (KB [15]): 43.7%; Activity (KB [16]): 31%; Activity (KB [17]): 25.3%; Activity (KB [18]): 25.7%; Activity (KB [19]): 11%; Activity (KB [20]): 18.6%; Activity (KB [21]): 39.5%; Activity (KB [22]): 62.1%; Activity (KB [25]): Active |
| 42.2 | 0.32 | 0.38 | 0.27 | 0.06 | Cc1c2ccccc2nc2c1c1cc(NC(=O)[C@@H]3CCCN3)ccc1n2CCN(C)C | 0.36 | 25.5 | – |
| – | 7.85 | 15.6 | 11 | 7.76 | Cc1c2c3cc(NC(=O)[C@@H]4CCCN4C(=N)N)ccc3nc-2n(C)c2ccccc12 | 31.9 | – | – |
| 367 | – | – | – | – | Cc1c2c3ccccc3nc-2n(C)c2ccccc12 | – | – | HC50 at 0.5 h [26]: 120 µM |
| 150 | 0.52 | 0.72 | 0.16 | 0.07 | Cc1c2c3cc(N)ccc3nc-2n(C)c2ccccc12 | 0.54 | 41 | – |
